This is an account of results in publication PMC7203960 (ACS Omega, 2020).

In data set [1] the test system is SW1990. Description: CellTiter-Glo luminescent cell viability assay, SW1990. To be noted: Homo sapiens, SW1990, 72 h, read-out: IC50 SW1990. It counts as cell-based. In outline: (§1)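 AsPC1 and SW1990 human pancreatic cancer cells were obtained from ATCC and grown in RPMI with FBS, penicillin 100 IU/mL and streptomycin 100 μg/mL at 37 °C in 5% CO2. Compounds were made up as 100 mM DMSO stocks and diluted to 0.1 mM in sterile PBS. Cells were seeded at 1500 cells/well, held 24 h, then treated 72 h. Viability was read by CellTiter-Glo luminescence, in triplicate.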

The subject of data set [2] is AsPC1. Description: CellTiter-Glo luminescent cell viability assay, AsPC1. Format: cell-based. To be noted: Homo sapiens, ASPC1, 72 h, read-out: IC50 AsPC1. In outline:
as §1

Data set [3] is described as follows: CellTiter-Glo luminescent cell viability assay, non-cancerous cell line MRC5. Format: cell-based. To be noted: human, MRC5 cells (non-cancerous cell line). In outline: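 Test compounds were made up as 100 mM DMSO stocks and diluted to 0.1 mM in sterile PBS. Cells were seeded at 1500 cells/well in 384-well plates and held 24 h before 72 h exposure. Viability was read by CellTiter-Glo luminescence on a microplate reader.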

A short description of data set [4]: Radical scavenging activity by DPPH method. In outline:
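DPPH (1.6 mg in 50 mL DMSO), 1.5 mL, was mixed with 1.5 mL of test compound at 100 μg/mL. The mixture stood 45 min at ambient temperature in the dark, then absorbance was read at 517 nm. Blank DPPH solution served as control. Scavenging % was computed from control and sample absorbances, in triplicate.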
On the technique in general: The DPPH test is a chemical assay of radical scavenging.

The IC50 is the concentration at which inhibition is half-maximal. In the case of `Nc1ccn([C@@H]2O[C@H](CO)[C@@H](O)C2(F)F)c(=O)n1` [gemcitabine], the values for the IC50 in data set [1] and in data set [2] were 35.1 ± 1.78 µM and 39.3 ± 4.44 µM, respectively. In data set [3], the 50% inhibitory concentration (IC50) at 72 h turned out to be 54.17 ± 0.2 µM.
Take `O=C1O[C@H]([C@@H](O)CO)C(O)=C1O` [AA, ascorbic acid]: the “% scavenging (DPPH)” value in data set [4] (100 μg/mL, 45 min incubation, absorbance at 517 nm, triplicate) is recorded as 88.75 ± 0.89%. Also, the IC50 in data set [4] (read-out: IC50 (DPPH radical scavenging), DPPH method) stood at 170 µM.
